Measured values as given in ChEMBL document CHEMBL4130382, “Novel unsaturated glycyrrhetic acids derivatives: Design, synthesis and anti-inflammatory activity” (Eur J Med Chem, 2017).
The source made the active and inactive calls. The calls are words filed in the database; no cut-off is given here.

How the values were obtained:
[1] = Cytotoxicity against mouse RAW264.7 cells assessed as cell viability at 40 uM after 24 hrs by MTT assay (reference value: 100%); type: cell-based; details: read-out: Activity
Procedure, shortened: (§1)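 RAW264.7 cells seeded at 6×10^3 cells/well and cultured 24 h. Compounds diluted in DMEM for 24 h exposure. MTT 0.5 mg/mL added for 4 h, formazan dissolved in DMSO, OD read at 570 nm. Viability given as % of medium-only blank. Three independent experiments.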

RAW264.7 [2] = test: Antiinflammatory activity in mouse RAW264.7 cells assessed as inhibition of LPS-induced NO production by measuring nitrite level at 20 uM pretreated for 2 hrs followed by LPS challenge measured after 24 hrs by Griess assay; type: functional, cell-based
Procedure, shortened: (§2)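 RAW264.7 cells grown in DMEM with 10% FBS plus penicillin/streptomycin at 37 °C and 5% CO2. Seeded at 1×10^5 cells/well and cultured 20 h. Pretreated 2 h with compounds in serum-free medium, then LPS 1 µg/mL for 24 h. Nitrite read with Griess reagent at 540 nm. Inhibition = (LPS-only − treated)/(LPS-only − medium blank) × 100%. Mean ± SD, n = 3.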

RAW264.7 [3] = test: Antiinflammatory activity in mouse RAW264.7 cells assessed as inhibition of LPS-induced NO production by measuring nitrite level at 40 uM pretreated for 2 hrs followed by LPS challenge measured after 24 hrs by Griess assay relative to control; type: functional; procedure, shortened: as §2
[4] = Cytotoxicity against mouse RAW264.7 cells assessed as cell viability at 20 uM after 24 hrs by MTT assay (reference value: 100%); type: cell-based; details: read-out: Activity; procedure, shortened: as §1
RAW264.7 [5] = test: Antiinflammatory activity in mouse RAW264.7 cells assessed as inhibition of LPS-stimulated IL-6 production preincubated for 2 hrs followed by LPS stimulaton measured after 24 hrs by ELISA; type: functional, cell-based
Procedure, shortened: (§3)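 Cells at 7×10^4/well cultured 24 h, then pretreated 2 h with 10–40 µM compound. LPS 1 µg/mL added for 24 h. IL-6 and TNF-α measured in supernatant by mouse ELISA kits.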

RAW264.7 [6] = test: Antiinflammatory activity in mouse RAW264.7 cells assessed as inhibition of LPS-stimulated TNF-alpha production preincubated for 2 hrs followed by LPS stimulaton measured after 24 hrs by ELISA; type: functional, cell-based; procedure, shortened: as §3
RAW264.7 [7] = test: Antiinflammatory activity in mouse RAW264.7 cells assessed as inhibition of LPS-stimulated COX-2 production at 40 uM preincubated with compound followed by LPS stimulation measured after 24 hrs by Western blot relative to control; type: functional
Procedure, shortened: (§4)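 Cells at 2×10^6/well cultured 24 h. Medium replaced with fresh medium containing 10–40 µM compound, or Bay 11-7082 20 µM as NF-κB inhibitor control, plus LPS 1 µg/mL for 24 h. Lysates in IP buffer with 1 mM PMSF; protein by BCA. Equal protein run on 12.5% SDS-PAGE, PVDF, ECL detection for iNOS and COX-2. Mean ± SD, n = 3.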

RAW264.7 [8] = test: Antiinflammatory activity in mouse RAW264.7 cells assessed as inhibition of LPS-stimulated iNOS production at 40 uM preincubated with compound followed by LPS stimulation measured after 24 hrs by Western blot relative to control; type: functional; procedure, shortened: as §4
RAW264.7 [9] = test: Antiinflammatory activity in mouse RAW264.7 cells assessed as inhibition of LPS-stimulated COX-2 production preincubated with compound followed by LPS stimulation measured after 24 hrs by Western blot; type: functional, cell-based; procedure, shortened: as §4
RAW264.7 [10] = test: Antiinflammatory activity in mouse RAW264.7 cells assessed as inhibition of LPS-stimulated iNOS production preincubated with compound followed by LPS stimulation measured after 24 hrs by Western blot; type: functional, cell-based; procedure, shortened: as §4
[11] = target: Transcription factor p65 (Mus musculus) (UniProt Q04207); test: Inhibition of LPS-induced NFkappaB p65 phosphorylation in mouse RAW264.7 cells preincubated with compound followed by LPS stimulation measured after 30 mins by Western blot; type: cell-based
Procedure, shortened: (§5)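 Cells at 2×10^6/well cultured 24 h, then given 10–40 µM compound with LPS 1 µg/mL for 30 min; Bay 11-7082 20 µM as control. Lysates in IP buffer with PMSF; equal protein on 12.5% SDS-PAGE, PVDF. Blocked in 5% milk/TBST, primary antibodies to phospho and total JNK, ERK1/2, p38, IκB and p65 at 1:1000 overnight at 4 °C, ECL detection. Mean ± SD, n = 3.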

[12] = target: Transcription factor p65 (Mus musculus) (UniProt Q04207); test: Inhibition of LPS-induced NFkappaB p65 nuclear translocation in mouse RAW264.7 cells at 20 to 40 uM preincubated for 1 hr followed by LPS stimulation measured after 3 hrs by DAPI staining-based immunofluorescence assay; type: cell-based
Procedure, shortened: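 Cells at 7×10^4/well cultured 24 h, pretreated with 20 or 40 µM compound, then LPS 1 µg/mL for 3 h. Fixed in 4% formaldehyde, permeabilized with 0.3% Triton X-100, blocked with 5% BSA. Stained overnight with anti-p65, then Alexa Fluor 488 anti-rabbit; nuclei counterstained with DAPI and imaged.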

RAW264.7 [13] = test: Inhibition of LPS-induced ERK phosphorylation in mouse RAW264.7 cells at 40 uM preincubated with compound followed by LPS stimulation measured after 30 mins by Western blot; type: cell-based; procedure, shortened: as §5
RAW264.7 [14] = test: Inhibition of LPS-induced JNK phosphorylation in mouse RAW264.7 cells at 10 to 40 uM preincubated with compound followed by LPS stimulation measured after 30 mins by Western blot; type: cell-based; procedure, shortened: as §5
[15] = target: MAP kinase p38 (Mus musculus) (UniProt P47811+O08911+Q9WUI1+Q9Z1B7); test: Inhibition of LPS-induced p38 MAPK phosphorylation in mouse RAW264.7 cells at 10 to 40 uM preincubated with compound followed by LPS stimulation measured after 30 mins by Western blot; type: cell-based; procedure, shortened: as §5

Chain of Transcription factor p65 (Mus musculus) (Q04207 whole entry): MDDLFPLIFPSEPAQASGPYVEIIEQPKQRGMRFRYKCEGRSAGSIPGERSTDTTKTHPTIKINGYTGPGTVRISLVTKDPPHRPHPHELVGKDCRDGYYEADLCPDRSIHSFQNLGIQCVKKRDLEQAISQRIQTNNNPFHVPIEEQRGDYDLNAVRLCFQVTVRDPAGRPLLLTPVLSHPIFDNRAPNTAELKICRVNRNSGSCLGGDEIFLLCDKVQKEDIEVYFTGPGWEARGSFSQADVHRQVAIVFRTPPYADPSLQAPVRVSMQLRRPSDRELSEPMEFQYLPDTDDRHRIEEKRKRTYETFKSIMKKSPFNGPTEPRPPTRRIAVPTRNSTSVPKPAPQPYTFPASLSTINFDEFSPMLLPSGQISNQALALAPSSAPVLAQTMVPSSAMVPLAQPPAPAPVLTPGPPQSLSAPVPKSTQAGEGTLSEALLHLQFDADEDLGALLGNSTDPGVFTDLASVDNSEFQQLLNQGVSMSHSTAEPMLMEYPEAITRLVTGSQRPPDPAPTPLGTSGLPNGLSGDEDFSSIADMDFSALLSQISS

Structure (SMILES) | viability at 24 h, 40 µM [1] | inhibition (RAW264.7 [2]) | inhibition (RAW264.7 [3]) | viability at 24 h, 20 µM [4] | further results
CC(C)NC(=O)/C=C/[C@@]1(C)CC[C@]2(C)CC[C@]3(C)C(=CC(=O)[C@@H]4[C@@]5(C)CC[C@H](O)C(C)(C)[C@@H]5CC[C@]43C)[C@@H]2C1 | 97.6% | Active | – | – | –
CC1(C)[C@@H](O)CC[C@]2(C)[C@H]3C(=O)C=C4[C@@H]5C[C@@](C)(/C=C/C(=O)N6CCOCC6)CC[C@]5(C)CC[C@@]4(C)[C@]3(C)CC[C@@H]12 | 97.5% | inactive | inactive | – | –
CC(O)CNC(=O)/C=C/[C@@]1(C)CC[C@]2(C)CC[C@]3(C)C(=CC(=O)[C@@H]4[C@@]5(C)CC[C@H](O)C(C)(C)[C@@H]5CC[C@]43C)[C@@H]2C1 (stereo not given in full) | – | Active | Active | 91.4% | –
CC1(C)[C@@H](O)CC[C@]2(C)[C@H]3C(=O)C=C4[C@@H]5C[C@@](C)(/C=C/C(=O)NCCCN6CCOCC6)CC[C@]5(C)CC[C@@]4(C)[C@]3(C)CC[C@@H]12 | 99.8% | Active | Active | – | –
CC(C)N(C(=O)/C=C/[C@@]1(C)CC[C@]2(C)CC[C@]3(C)C(=CC(=O)[C@@H]4[C@@]5(C)CC[C@H](O)C(C)(C)[C@@H]5CC[C@]43C)[C@@H]2C1)C(C)C | – | Active | – | 95.8% | –
CC1(C)[C@@H](O)CC[C@]2(C)[C@H]3C(=O)C=C4[C@@H]5C[C@@](C)(/C=C/C(=O)O)CC[C@]5(C)CC[C@@]4(C)[C@]3(C)CC[C@@H]12 | 99.2% | Active | Active | – | –
CC1(C)[C@@H](O)CC[C@]2(C)[C@H]3C(=O)C=C4[C@@H]5C[C@@](C)(/C=C/C(=O)NCCCCl)CC[C@]5(C)CC[C@@]4(C)[C@]3(C)CC[C@@H]12 | 95% | – | – | – | –
CC1(C)[C@@H](O)CC[C@]2(C)[C@H]3C(=O)C=C4[C@@H]5C[C@@](C)(/C=C/C(=O)NNC(N)=O)CC[C@]5(C)CC[C@@]4(C)[C@]3(C)CC[C@@H]12 | – | – | – | 96.7% | –
CCNC(=O)/C=C/[C@@]1(C)CC[C@]2(C)CC[C@]3(C)C(=CC(=O)[C@@H]4[C@@]5(C)CC[C@H](O)C(C)(C)[C@@H]5CC[C@]43C)[C@@H]2C1 | 92% | Active | Active | – | –
CC(=O)O[C@H]1CC[C@]2(C)[C@H]3C(=O)C=C4[C@@H]5C[C@@](C)(/C=C/C(=O)OCc6ccccc6)CC[C@]5(C)CC[C@@]4(C)[C@]3(C)CC[C@H]2C1(C)C | – | inactive | inactive | 96.9% | –
CC1(C)[C@@H](O)CC[C@]2(C)[C@H]3C(=O)C=C4[C@@H]5C[C@@](C)(C(=O)O)CC[C@]5(C)CC[C@@]4(C)[C@]3(C)CC[C@@H]12 [ENOXOLONE] | 102% | Active | Active | – | –
CN1CCN(C(=O)/C=C/[C@@]2(C)CC[C@]3(C)CC[C@]4(C)C(=CC(=O)[C@@H]5[C@@]6(C)CC[C@H](O)C(C)(C)[C@@H]6CC[C@]54C)[C@@H]3C2)CC1 | 96.6% | – | – | – | inhibition at 40 µM (RAW264.7 [3]): > 70%; IC50 (RAW264.7 [5]): 13.3 µM; inhibition (RAW264.7 [5]): Dose-dependent effect; inhibition (RAW264.7 [6]): Dose-dependent effect; inhibition at 40 µM (RAW264.7 [7]): 55.6%; inhibition at 40 µM (RAW264.7 [8]): 76.9%; inhibition (RAW264.7 [9]): Dose-dependent effect; inhibition (RAW264.7 [10]): Dose-dependent effect; inhibition [11]: Dose-dependent effect; inhibition [12]: Active; inhibition (RAW264.7 [13]): Active; inhibition (RAW264.7 [14]): inactive; inhibition [15]: inactive
CCOC(=O)/C=C/[C@@]1(C)CC[C@]2(C)CC[C@]3(C)C(=CC(=O)[C@@H]4[C@@]5(C)CC[C@H](OC(C)=O)C(C)(C)[C@@H]5CC[C@]43C)[C@@H]2C1 | – | – | – | 94.3% | –
CN(C)C(=O)/C=C/[C@@]1(C)CC[C@]2(C)CC[C@]3(C)C(=CC(=O)[C@@H]4[C@@]5(C)CC[C@H](O)C(C)(C)[C@@H]5CC[C@]43C)[C@@H]2C1 | 99.5% | Active | Active | – | –
CC1(C)[C@@H](O)CC[C@]2(C)[C@H]3C(=O)C=C4[C@@H]5C[C@@](C)(/C=C/C(=O)NCCO)CC[C@]5(C)CC[C@@]4(C)[C@]3(C)CC[C@@H]12 | – | Active | Active | 93.6% | –
CC1(C)[C@@H](O)CC[C@]2(C)[C@H]3C(=O)C=C4[C@@H]5C[C@@](C)(/C=C/C(=O)NCCc6ccccc6)CC[C@]5(C)CC[C@@]4(C)[C@]3(C)CC[C@@H]12 | – | inactive | inactive | 93% | –
Cc1cccc(NC(=O)/C=C/[C@@]2(C)CC[C@]3(C)CC[C@]4(C)C(=CC(=O)[C@@H]5[C@@]6(C)CC[C@H](O)C(C)(C)[C@@H]6CC[C@]54C)[C@@H]3C2)c1 | 99.3% | inactive | inactive | – | –
CNC(=O)/C=C/[C@@]1(C)CC[C@]2(C)CC[C@]3(C)C(=CC(=O)[C@@H]4[C@@]5(C)CC[C@H](O)C(C)(C)[C@@H]5CC[C@]43C)[C@@H]2C1 | 100% | Active | Active | – | –
CC1(C)[C@@H](O)CC[C@]2(C)[C@H]3C(=O)C=C4[C@@H]5C[C@@](C)(/C=C/C(=O)NNc6ccccc6)CC[C@]5(C)CC[C@@]4(C)[C@]3(C)CC[C@@H]12 | – | inactive | inactive | 94.8% | –
CCN1CCN(C(=O)/C=C/[C@@]2(C)CC[C@]3(C)CC[C@]4(C)C(=CC(=O)[C@@H]5[C@@]6(C)CC[C@H](O)C(C)(C)[C@@H]6CC[C@]54C)[C@@H]3C2)CC1 | 98.4% | – | – | – | inhibition at 40 µM (RAW264.7 [3]): > 70%; IC50 (RAW264.7 [5]): 15.5 µM; inhibition (RAW264.7 [5]): Dose-dependent effect; inhibition (RAW264.7 [6]): Dose-dependent effect
